Screening data as filed in PubChem BioAssay.
MC4R barr agon = MC4R agonists recruiting beta-arrestin, primary screen, cell-based, luminescence, agonist arm of biased-ligand search; Melanocortin receptor 4 (Homo sapiens), P32245; 0.98% of 360,000 active; activation, % at 8.9 µM; U2OS MC4R beta-arrestin complementation; percent of melanotan II response, DMSO zero;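 active means activation above a per-plate cutoff, the mean activation of sample wells on that plate plus 3 SD, cut at about 8% in these data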
Target sequence (P32245 whole entry, looked up): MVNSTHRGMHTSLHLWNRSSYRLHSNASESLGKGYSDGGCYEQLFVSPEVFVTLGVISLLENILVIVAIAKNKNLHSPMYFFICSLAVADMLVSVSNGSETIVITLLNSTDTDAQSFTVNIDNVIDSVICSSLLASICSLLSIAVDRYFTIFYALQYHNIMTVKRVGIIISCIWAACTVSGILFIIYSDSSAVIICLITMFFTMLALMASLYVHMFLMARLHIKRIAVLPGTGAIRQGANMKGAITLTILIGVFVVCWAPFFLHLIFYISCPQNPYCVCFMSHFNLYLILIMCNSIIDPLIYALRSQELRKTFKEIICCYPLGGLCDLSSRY
EBI2 antag = EBI2 receptor antagonists, beta-arrestin recruitment, primary screen, cell-based, luminescence, 7a,25-OHC stimulation, uHTS; inhibition, % at 5 µM; 0.81% of 360,000 active; 7a,25-OHC stimulated; in the data active means inhibition above about 38%;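 further: enzyme fragment complementation signal reports receptor beta-arrestin coupling in cells; 0% = agonist plus DMSO wells and 100% = wells without agonist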
Target sequence (P32249 whole entry, looked up, the tested form may be a part): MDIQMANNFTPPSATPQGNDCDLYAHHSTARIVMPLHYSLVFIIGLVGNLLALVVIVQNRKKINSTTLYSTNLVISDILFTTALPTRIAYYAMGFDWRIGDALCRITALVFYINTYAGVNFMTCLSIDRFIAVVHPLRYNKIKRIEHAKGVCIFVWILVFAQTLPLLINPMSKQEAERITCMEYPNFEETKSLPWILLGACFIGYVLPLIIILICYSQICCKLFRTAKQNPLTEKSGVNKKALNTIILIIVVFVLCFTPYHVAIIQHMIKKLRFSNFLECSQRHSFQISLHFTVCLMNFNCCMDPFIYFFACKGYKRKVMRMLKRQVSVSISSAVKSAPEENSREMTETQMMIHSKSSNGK
Myeloid diff 2 = induction of myeloid progenitor differentiation, primary screen, cell-based, flow cytometry, MLPCN library; ER-HoxA9 myeloid progenitors, lysozyme-GFP differentiation; calls only at 10 µM; 1% of 360,000 active; AID 624256, 2012;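 active means normalized GFP-positive differentiation at or above the plate's own cutoff, the solvent-only control mean plus 3 SD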;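 further: cells exposed to compound for four days before flow analysis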
MC4R antagonist = MC4R antagonists of cAMP signaling, primary screen, cell-based, TR-FRET, antagonist arm of biased-ligand search; MC4R-expressing cells, MTII-stimulated cAMP, LANCE TR-FRET; inhibition, % at 6.5 µM; 0.48% of 360,000 active; AID 540295, 2011;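 active means inhibition above its plate's cutoff, the mean of tested wells on that plate plus 3 SD, cut at about 29% in these data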;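 further: 0% = Melanotan II alone and 100% = Melanotan II plus saturating MCL0020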
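system = U2OS cells with stable human MC4R expression | also added = Melanotan II challenge after compound preincubation | dosing = one concentration, 6.5 µM nominal | incubation = compound 30 min, challenge 1 h, detection 1 h | measured by = TR-FRET with Eu-cAMP and labeled anti-cAMP, 671 nm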
Granule exo inh = LAMP-1 surface exposure blockers, TALL-104 cells – cell-based, flow cytometry, MLPCN library, primary screen. TALL-104 LAMP-1 surface exposure; cells stimulated with thapsigargin and PMA. inhibition, % at 10 µM. 0.66% of 360,000 active. AID 651702, 2012;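 active means inhibition above about 55%, limit read from the data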
Exocytosis CP01 = inhibitors of lytic granule exocytosis, confirmation, TALL-104 cells, flow cytometry, Cherry Pick01; 11% of 1,500 active; LAMP-1 externalization; stimulated with PMA plus thapsigargin; shares compounds with Granule exo inh; inhibition, % at 10 µM; in the data active means inhibition above about 60%;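 further: 0% = stimulated vehicle wells and 100% = unstimulated wells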
The depositor's hits bear a star; i = inactive; x = not tested or not shown. Hits are enriched below; roughly 3.7% of the tested compounds scored in any of these assays.

SMILES | MC4R barr agon | EBI2 antag | Myeloid diff 2 | MC4R antagonist | Granule exo inh | Exocytosis CP01
CCCCCCn1c(COc2ccccc2F)nnc1SCC(=O)N1c2ccccc2NC(=O)C1(C)C | 1.4 | 17.3 | i | 8.4 | 75.0* | -8.7
COc1ccc(Cc2nnc(Nc3ccc4c(c3)OCCO4)[nH]c2=O)cc1 | -1.1 | 3.5 | i | 19.1 | -2.1 | x
Fc1cccc(CNc2ncnc3ccc(-c4ccc5c(c4)OCO5)cc23)c1 | -0.3 | -10.2 | i | 1.9 | 65.0* | -12.4
COc1ccc(N2CCN(C(=O)c3cc4ccccc4o3)CC2)cc1 | -0.9 | 29.5 | i | 1.6 | -2.2 | x
CC(=O)N1CCOc2ccc(S(=O)(=O)N3CCC(C)CC3)cc21 | -2.4 | -14.8 | i | -5.8 | -0.9 | x
O=C(Nc1ccc2nc(-c3cccs3)c(-c3cccs3)nc2c1)N1CCOCC1 | 1.7 | -11.1 | i | 16.6 | 100.9* | 99.3*
O=C(CSc1nc2c(sc3ccccc32)c(=O)n1CCCN1CCCC1)NCc1ccccc1 | -0.4 | 0.9 | i | 12.0 | 66.6* | 7.5
CSc1scc2c1-c1nc(SCC(=O)C(C)(C)C)ncc1CC2 | -2.5 | -9.9 | i | 6.6 | 73.8* | -11.2
Cc1cc(NC(=O)CCN2CCN(C/C=C/c3ccccc3)CC2)ccc1Br | 1.9 | 8.1 | i | 9.3 | 60.4* | -1.1
COc1ccc(CCNC(=O)/C=C/c2ccc(C)cc2)cc1OC | -0.9 | 33.9 | i | 3.9 | 3.6 | x
CC(C)N(Cc1ccccc1)S(=O)(=O)c1ccc(F)cc1 | 0.6 | 5.2 | i | 15.0 | 64.2* | -13.6
CCc1nc2ccc(C(=O)NCc3ccc4c(c3)OCO4)cn2c1N(CC)CCOC | 0.3 | 0.8 | i | 7.7 | -0.4 | x
O=C(Nc1ccc2c(c1)OCO2)C1CCCN(c2nc3ccccc3s2)C1 (stereo not given) | 0.3 | -0.6 | i | 6.6 | 62.4* | -13.0
COc1ccc(-c2csc3ncnc(N4CCN(c5ccccc5OC)CC4)c23)cc1 | 4.5 | 7.5 | i | 13.5 | 87.9* | -10.1
CCCS(=O)(=O)Nc1ccc(Nc2c3ccccc3nc3ccccc23)c(OC)c1 | -1.2 | 5.0 | x | 2.4 | 77.6* | 88.6*
COc1ccc(NC(=S)Nc2ccc(Oc3ccccc3)cc2)cc1 | -0.7 | 14.3 | i | -1.9 | -6.3 | x
O=P(c1ccccc1)(c1ccccc1)C(O)c1ccc(Br)cc1 (stereo not given) | 1.3 | 10.3 | i | 7.3 | 59.6* | -12.4
COc1ccc(CN2CCC(N(CCc3ccccc3)Cc3ccccc3)CC2)c(OC)c1 | 0.5 | 10.4 | i | -1.6 | 59.5* | 1.4
COc1ccc(CCN2CC(C(=O)Nc3ccc(S(C)(=O)=O)cc3)CC2=O)cc1OC (stereo not given) | 2.2 | -5.2 | i | 0.7 | -2.8 | x
Cc1ccc(S(=O)(=O)N2CCC(NC(=O)c3cccnc3)CC2)cc1Cl | -2.1 | 9.5 | i | 7.4 | 0.0 | x
COc1ccccc1C(=O)N1CCCN(C(=O)c2ccccc2OC)CC1 | 0.7 | -7.3 | i | 8.5 | 0.0 | x
c1ccc(CN2CCN(C3CCCSc4ccccc43)CC2)cc1 (stereo not given) | 3.2 | 9.2 | i | -3.2 | 60.0* | -13.0
CC(=O)c1cccc(S(=O)(=O)N2CCC(C(=O)O)CC2)c1 | 4.4 | -2.8 | i | -9.0 | -3.1 | x
CC1CCCN(CCOc2cccc(Oc3ccccc3)c2)C1 (stereo not given) | 2.8 | -17.9 | i | -3.2 | 60.0* | -9.7
COCCN(C(=O)COC(=O)C(C)(C)Oc1ccc(Cl)cc1)c1c(N)n(Cc2ccccc2)c(=O)[nH]c1=O | 1.2 | -2.1 | i | 4.7 | 7.5 | x
SMILES | MC4R barr agon | EBI2 antag | Myeloid diff 2 | MC4R antagonist | Granule exo inh | Exocytosis CP01
COc1ccc(C(=O)Cc2ccc3c(c2)OCO3)c(O)c1 | 3.1 | 11.9 | i | 11.9 | 13.1 | x
CCOc1cc2c(cc1OCC)C(c1ccccc1)N(c1ccccc1)C(=O)C2 (stereo not given) | 1.0 | 3.7 | i | 11.0 | -1.9 | x
CCOC(=O)C(=CNc1ccccc1C)C(=O)OCC | 2.5 | -10.6 | i | 6.6 | -1.4 | x
CCc1ccc(NCc2ccc(OC)c(Cn3ccnc3)c2)cc1 | 0.9 | 0.3 | i | 0.4 | 57.8* | -12.6
CCOc1ccccc1Nc1cc(C)nc2ccc(C)cc12 | 0.2 | 7.4 | i | 13.0 | 80.9* | -6.9
Cc1ccc(C(=O)Nc2ncccc2O)o1 | -0.1 | -2.3 | i | 4.6 | -1.7 | x
COc1ccc(NC(=O)c2cc([N+](=O)[O-])ccc2N2CCCCC2)cc1 | -2.2 | 15.5 | i | 4.3 | 68.4* | -13.1
COc1ccc(NS(=O)(=O)c2ccc3c(c2)CCC(=O)N3)cc1O | -0.8 | -3.1 | i | 8.9 | 4.4 | x
COc1ccc(NC(=O)c2ccc(OC)c(S(=O)(=O)N3CCCCC3C)c2)cn1 (stereo not given) | 0.2 | -1.5 | i | 2.9 | -10.5 | x
CCCC(CCC)c1nc2ccncc2[nH]1 | -2.5 | 7.1 | i | 8.8 | -1.1 | x
CN(C)CCC(Oc1ccccc1OCc1ccccc1)c1ccccc1 (stereo not given) | 3.0 | 2.8 | i | -10.1 | 56.5* | -4.1
Cc1noc(C)c1S(=O)(=O)N(CC(=O)NC(C)c1ccccc1)c1ccc(C(C)C)cc1 (stereo not given) | 4.1 | 11.4 | i | 12.3 | 69.7* | -4.4
O=C(Cc1cccs1)N(Cc1cccs1)C1(C(=O)NC2CCCC2)CCCCC1 | -2.7 | 20.7 | i | 2.1 | 76.9* | 3.4
COC(=O)C(C(=O)OC)c1ccccc1NS(=O)(=O)c1ccc(C)cc1 | x | -7.1 | i | x | -0.4 | x
CCCCc1c(-c2cccc(Cl)c2)ncn1CCc1ccccc1OC | x | 21.8 | i | x | 9.2 | x
CCOC(=O)C1(CCOc2ccccc2)CCN(Cc2cc(OC)ccc2OC)CC1 | 0.1 | 9.3 | i | 1.9 | 83.7* | -6.9
CCOC(=O)C1(CCOc2ccccc2)CCN(Cc2cccc(OC)c2O)CC1 | 0.3 | 16.2 | i | 7.4 | 69.4* | -8.6
OC(COC(c1ccccc1)c1ccccc1)CN1CCN(c2cccc(Cl)c2)CC1 (stereo not given) | -0.3 | -2.3 | i | 4.5 | 68.0* | -4.0
CN(O)/C=C1\C(=O)Nc2ccccc21 | -1.5 | -4.1 | i | -7.2 | 2.0 | x
O=C1/C(=C\c2cccs2)Sc2ccc3ccccc3c21 | 0.8 | 11.7 | i | 12.6 | 84.7* | -1.3
Cc1nonc1NC(=O)CSc1nnc(N)s1 | 0.1 | 4.7 | i | 11.1 | -7.3 | x
